# An excerpt weighted towards active compounds, which were near 12% of everything screened.
# WT yeast gro inh – growth inhibition of WT yeast, mitochondrial fusion screen. inhibition, % at 10 µM. AID 1362. mitochondrial fusion phenotypic screen, WT strain. 190,000 compounds, 2.1% hits; in the data active means inhibition above about 58%; tested in S. cerevisiae
# L major viab – inhibitors of Leishmania major promastigote growth; 200,000 compounds, 9% hits; Leishmania major promastigotes, resazurin fluorescence viability; inhibition, % at 10 µM; in the data active means inhibition above about 50%;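 further: promastigotes grown with compound for 44 hours at 28 °C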
# Diaph inh CS – inhibits diaphorase or chemically oxidizes, flagging diaphorase assay artifacts | AID 1217 | 190,000 compounds, 0.69% hits | inhibition, % at 20 µM | diaphorase resazurin-to-resorufin fluorescence, NADH, 16 min; bacterial (C. kluyveri) enzyme, not human;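 active means primary screen inhibition at 20 µM above a set limit, cut at about 50% in these data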;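 further: plate controls were DMSO with full reaction for no effect and wells lacking NADH for full effect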
#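 Assay system – diaphorase enzyme from Clostridium kluyveri · Amount – diaphorase 0.14 U/mL (working solution) · Times – reaction incubation of 16 min at room temperature · Controls – No-NADH positive control and DMSO neutral control · Signal – resorufin fluorescence 544/590 nm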
# Diaph act CS – diaphorase activation or chemical reduction counter-screen; Diaphorase/resazurin coupled assay, resorufin fluorescence, 16 min; active compounds read high; 1 = vehicle wells, 0 = NADH-free wells; activation factor at 20 µM; 190,000 compounds, 0.005% hits;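 active means diaphorase activity raised at least twofold by the compound at 20 µM; inactive means activation factor below 2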
#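 Test system: Clostridium kluyveri diaphorase, purified enzyme; input: enzyme 0.07 U/mL final; buffer or medium: 50 mM HEPES pH 7.4 with 4.542 mM MgCl2, 0.005% Tween 20; also added: 0.114 mM NADH and 0.1 mM resazurin, final amounts; schedule: 16 min enzyme reaction, ambient temperature; technique: fluorescence of resorufin, 544 nm excitation, 590 nm emission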
# KCC2 mod – modulates chloride dependent transport by human KCC2; KCC2 cells, thallium flux FluoZin-2 fluorescence; Q9H2X9; 190,000 compounds, 2.2% hits; B-score of Tl+ flux slope (higher = more flux/activation; lower = inhibition) at 10 µM;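 active means thallium flux slope and its plate-corrected score both differing from the plate sample mean at a set confidence after two filtering rounds, in either direction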;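 further: slope of fluorescence scaled to starting intensity during 10 to 20 s after thallium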
# ROMK mod – human ROMK K+ channel modulation, primary screen; 130,000 compounds, 2% hits; B-score at 10 µM; Tet-inducible ROMK, thallium flux fluorescence; actives lie on both sides;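 active means signal ratio slope over the read window, or its plate-corrected B-score, at least 3 SD from the plate mean, either direction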;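 further: B-score of the F/F0 ratio slope over 7 to 12 s after thallium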
# An asterisk follows results filed as active; i = inactive; x = not tested or not shown.
SMILES,WT yeast gro inh,L major viab,Diaph inh CS,Diaph act CS,KCC2 mod,ROMK mod
CNS(=O)(=O)c1ccc(N=Cc2c(C)[nH]n(-c3ccc(C)cc3C)c2=O)cc1,-14,-1,20,0.8,0.024,0.1
COc1ccc(/C=C2\SC(=S)N(CCCC(=O)Nc3ccccn3)C2=O)cc1OC,15,63*,15,0.8,0.78,x
CC1CN(S(=O)(=O)c2cccc(C(=O)NN3CCN(C)CC3)c2)CC(C)O1 (stereo not given),7,-5,6,0.9,0.13,x
COc1ccc(/C=C/C(=O)c2ccccc2O)cc1,35,3,4,1,1.2,0.034
Cc1ccc(NC(=O)COC(=O)CSC(=S)N2CCOCC2)cc1,-5,-8,19,0.8,0.029,-0.8
CC(=O)c1ccc(NC(=O)C(C)n2c3ccccc3c3nc(=O)cc(C)n32)cc1 (stereo not given),x,x,x,x,0.054,-0.41
Cc1ccc(C)c(S(=O)(=O)Nc2ccccc2C(=O)Nc2ccc(S(=O)(=O)Nc3ncccn3)cc2)c1,6,43,7,0.9,1.2,x
O=C(NCc1ccncc1)c1nc(-c2ccc(C(F)(F)F)cc2)no1,18,10,2,1,-0.032,-1.6
CCOC(=O)c1ccc(NC(=O)CCOc2ccccc2)cc1,x,84*,14,0.9,-4.9,1
C/C(NC1CCCCC1)=C(/C#N)C(=O)NCCN1CCOCC1,-9,50*,8,0.9,0.45,-1.1
Cc1ccc(N2C(=O)c3cccc4c([N+](=O)[O-])ccc(c34)C2=O)c2cccnc12,x,x,x,x,0,x
NC(=O)C1=C[C@H](C2CCCCC2)C[C@H](OCc2ccc(CO)cc2)O1,0,-5,31,0.7,0.45,x
CCCOC(=O)c1ccc(NC(=O)c2nc3nc(C)cc(C)n3n2)cc1,9,7,-13,1.1,-0.039,0.59
Cn1c(Oc2ccccc2)c(C=O)c2ccccc21,6,0,7,0.9,x,x
Cc1c(N2C(=O)c3cccc4cccc(c34)C2=O)c(=O)n(-c2ccccc2)n1C,97*,-2,-6,1.1,x,0.1
COc1ccc(F)cc1C(=O)C1CCCN(Cc2cccn2-c2cccnc2)C1 (stereo not given),-6,74*,94*,0.1,x,0.26
CCOC(=O)c1sc(-c2ccc(C(F)(F)F)cc2)nc1O,x,x,x,x,2.6,x
O=c1cc(CN2CCN(C/C=C/c3ccccc3)CC2)c2cc(O)c(-c3ccccc3)cc2o1,84*,80*,-4,1,0.99,0.92
Cc1nc(NC(=O)c2ccc(Br)s2)sc1C(=O)N(C)C,3,-5,12,0.9,1.2,0.21
O=C(NC1CCc2ccccc21)C1CCN(S(=O)(=O)c2ccc(Cl)cc2)CC1 (stereo not given),5,41,11,0.9,0.24,0.56
COc1ccc(/C=N/Nc2nc(Nc3ccccc3)nc(N3CCCCC3)n2)c(OC)c1,6,100*,15,0.8,-0.48,x
Cc1ccc(C)c(NC(=S)N(Cc2ccco2)C(C)c2cccs2)c1 (stereo not given),69*,63*,0,1,-1.1,-0.38
CC(=O)Oc1c(Cl)cc(Cl)cc1/C=C/c1ccc2ccccc2n1,83*,8,21,0.8,0.2,x
O=[N+]([O-])c1ccccc1CNC(Cc1ccccc1)c1ccccc1 (stereo not given),39,90*,11,0.9,-0.23,1.6
COc1ccc(S(=O)(=O)N2CC3CCCN3c3ccc(C(F)(F)F)cc32)cc1 (stereo not given),8,18,12,0.9,x,x
SMILES,WT yeast gro inh,L major viab,Diaph inh CS,Diaph act CS,KCC2 mod,ROMK mod
COc1cccc(OCCCCCN2CCOCC2)c1,14,99*,8,0.9,-0.83,x
CC(C)(C)C1=CC(=Nc2ccccc2N)C=C(C(C)(C)C)C1=O,-4,46,8,0.9,0.39,0.043
O=C(COC(=O)c1cccc(S(=O)(=O)N2CCc3ccccc32)c1)Nc1ncc(Cl)cc1Cl,12,60*,17,0.8,0.23,0.69
Cc1cccc(-c2noc(CN(C(=O)C(c3ccccc3)c3ccccc3)C(C)C)n2)c1,28,22,27,0.7,-3.2,x
Cc1c(N2C(=O)/C(=C/c3cccc4ccccc34)SC2=S)c(=O)n(-c2ccccc2)n1C,x,-5,x,x,-6.8*,x
O=C(CSc1nnc(-c2ccccc2)c2ccccc12)NCC1CCCO1 (stereo not given),1,6,5,1,0.49,0.028
CC(C)(C)C(C(Oc1ccc(Cl)cc1)n1cncn1)n1nnnc1C(c1cccc(Cl)c1)N1CCCCC1 (stereo not given),50,65*,26,0.7,-0.41,x
COC(=O)c1sc2ccccc2c1-n1cccc1C(=O)C(=O)Nc1ccc(Cl)cc1,40,3,10,0.9,0,x
COc1ccc(NC(=O)c2cccnc2C(=O)O)c(OC)c1,-8,3,28,0.7,0.01,x
Cc1ccc(NC(=S)N(CCN(C)C)Cc2cc3cccc(C)c3[nH]c2=O)cc1,10,27,9,0.9,0.41,-1.3
C=CCNCCOc1ccc(C(C)(C)c2ccccc2)cc1,11,98*,8,0.9,0.008,-0.49
O=C(CSc1nc2ccccc2[nH]1)N1CCN(S(=O)(=O)c2ccc(Cl)cc2)CC1,-5,64*,25,0.8,-1.1,-0.33
Cc1ccc(C(c2c(C)nn(-c3ccccc3)c2N)c2c(C)nn(-c3ccccc3)c2N)cc1,16,95*,29,0.7,0.23,-0.54
CCCCOc1ccccc1NC(=O)C=C(C)C,5,4,8,0.9,x,-0.89
Cc1ccsc1/C=N\NC(=O)c1cc(C(C)(C)C)[nH]n1,-5,3,-14,1.1,0.034,0.34
CCN(CC(O)CON=C1c2ccccc2-c2ccccc21)S(=O)(=O)c1ccc(C)cc1 (stereo not given),22,100*,12,0.9,-0.25,x
Cc1ccc2oc(=O)c3cnn(CC(=O)N(CCN(C)C)Cc4ccco4)c3c2c1,2,16,-6,1.1,x,x
O=C(Cn1c(=O)oc2cc(S(=O)(=O)N3CCCC3)ccc21)Nc1ccc(C(F)(F)F)cc1,-2,52*,-3,1,-1.7,x
Brc1ccc(OCCCCCN2CCOCC2)cc1,21,98*,9,0.9,-0.013,-0.38
COc1ccc(F)c(CN2CCC(N3CCC(C(=O)N4CCOCC4)CC3)CC2)c1,-18,37,2,1,-0.35,-1
Cc1cccc(NC(=S)NNC(=O)c2ccc(O)cc2O)c1C,2,71*,-7,1.1,0.2,0.73
O=[N+]([O-])c1ccc(N/N=C/c2c[nH]c3ccccc23)c(S(=O)(=O)Nc2ccc(Cl)cc2)c1,95*,24,23,0.8,0.013,2.6
Cc1ccc(C)c2c1[nH]c1ccccc12,-12,-1,23,0.8,x,0.45
Cc1ccc2c(CN3CCN(CCO)CC3)cc(=O)oc2c1C,5,55*,10,0.9,0.077,-1.6
CCn1c(CNC(=O)c2ccco2)nnc1SCC(=O)Nc1cc(C(F)(F)F)ccc1Cl,70*,-8,8,0.9,0.025,0.13

# High-throughput results as filed in PubChem BioAssay.
